Laboratory results from ChEMBL document CHEMBL1123096, “Alpha-adrenoreceptor reagents. 3. Synthesis of some 2-substituted 1,4-benzodioxans as selective presynaptic alpha 2-adrenoreceptor antagonists” (J Med Chem, 1985).

Legend:
[1] = target: T1, Adrenergic receptor alpha-1 (Rattus norvegicus) (UniProt P15823+P23944+P43140); assay: Alpha-1 adrenergic receptor binding activity relative to idazoxan.; type: protein assay
[2] = target: Adrenergic receptor alpha (Rattus norvegicus) (UniProt P15823+P23944+P43140+P22086+P19328+P22909); assay: Selectivity as ratio […] against alpha-2 receptor to that of alpha-1 receptor.; type: protein assay
[3] = target: T2, Adrenergic receptor alpha-2 (Rattus norvegicus, UniProt P22086+P19328+P22909); assay: Alpha-2 adrenergic receptor antagonist activity in a rat vas deferens assay. Values ranges from 8.42-9.51; type: functional
T2 sequence (P22086 whole entry): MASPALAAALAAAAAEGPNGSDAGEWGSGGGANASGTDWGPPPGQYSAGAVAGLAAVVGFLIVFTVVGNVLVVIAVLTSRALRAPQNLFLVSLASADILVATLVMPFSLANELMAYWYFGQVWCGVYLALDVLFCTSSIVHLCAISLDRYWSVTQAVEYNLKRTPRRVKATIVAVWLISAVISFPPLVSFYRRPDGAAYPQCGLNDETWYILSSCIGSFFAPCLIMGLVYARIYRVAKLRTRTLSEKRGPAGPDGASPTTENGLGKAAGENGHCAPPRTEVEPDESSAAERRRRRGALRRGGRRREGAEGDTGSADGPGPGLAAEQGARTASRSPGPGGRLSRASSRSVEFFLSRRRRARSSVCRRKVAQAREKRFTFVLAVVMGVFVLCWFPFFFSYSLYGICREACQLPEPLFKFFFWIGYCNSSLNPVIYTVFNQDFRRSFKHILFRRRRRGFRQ
T2 sequence (P19328 whole entry): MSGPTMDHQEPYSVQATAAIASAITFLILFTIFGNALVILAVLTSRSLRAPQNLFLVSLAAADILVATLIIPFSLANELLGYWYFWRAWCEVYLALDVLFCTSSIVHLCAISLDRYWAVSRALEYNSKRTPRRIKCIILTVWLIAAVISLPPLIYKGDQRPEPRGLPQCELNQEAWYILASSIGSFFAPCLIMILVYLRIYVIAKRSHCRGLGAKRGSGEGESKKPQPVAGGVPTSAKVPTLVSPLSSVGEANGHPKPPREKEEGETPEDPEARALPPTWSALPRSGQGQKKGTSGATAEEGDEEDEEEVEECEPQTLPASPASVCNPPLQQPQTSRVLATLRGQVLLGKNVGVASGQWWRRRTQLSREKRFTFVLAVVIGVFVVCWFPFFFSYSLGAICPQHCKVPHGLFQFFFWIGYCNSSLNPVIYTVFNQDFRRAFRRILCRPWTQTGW
T2 sequence (P22909 whole entry): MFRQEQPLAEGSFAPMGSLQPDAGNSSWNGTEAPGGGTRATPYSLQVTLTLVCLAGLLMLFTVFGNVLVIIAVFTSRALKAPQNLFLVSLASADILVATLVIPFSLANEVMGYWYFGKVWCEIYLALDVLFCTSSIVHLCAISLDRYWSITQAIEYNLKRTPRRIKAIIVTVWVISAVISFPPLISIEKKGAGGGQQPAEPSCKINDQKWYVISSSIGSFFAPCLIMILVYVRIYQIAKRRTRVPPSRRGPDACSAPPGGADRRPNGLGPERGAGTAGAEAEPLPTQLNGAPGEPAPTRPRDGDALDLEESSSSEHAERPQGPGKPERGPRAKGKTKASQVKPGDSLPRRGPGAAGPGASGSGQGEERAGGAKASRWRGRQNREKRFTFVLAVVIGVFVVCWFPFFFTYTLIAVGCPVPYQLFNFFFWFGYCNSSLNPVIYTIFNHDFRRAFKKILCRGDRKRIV
Method in brief: (§1)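 pA2 at presynaptic α2-adrenoreceptors in field-stimulated rat vas deferens. Tissue was held in Krebs solution (NaCl 118 mM, KCl 4.7 mM, CaCl2 2.5 mM, KH2PO4 1.2 mM, MgSO4 0.6 mM, NaHCO3 25 mM, dextrose 11.1 mM) gassed with 95% O2/5% CO2 at 30 °C. Stimulation was 3-ms pulses, 40 V, 0.1 Hz, with contractions recorded isometrically. Twitches were inhibited by clonidine (110 nM).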

[4] = target: T3, Adrenergic receptor alpha-1 (Rattus norvegicus, UniProt P15823+P23944+P43140); assay: Alpha-1 adrenergic receptor antagonist activity in a rat anococcygeus. Values ranges from 6.50-6.62; type: functional
T3 sequence (P15823 whole entry): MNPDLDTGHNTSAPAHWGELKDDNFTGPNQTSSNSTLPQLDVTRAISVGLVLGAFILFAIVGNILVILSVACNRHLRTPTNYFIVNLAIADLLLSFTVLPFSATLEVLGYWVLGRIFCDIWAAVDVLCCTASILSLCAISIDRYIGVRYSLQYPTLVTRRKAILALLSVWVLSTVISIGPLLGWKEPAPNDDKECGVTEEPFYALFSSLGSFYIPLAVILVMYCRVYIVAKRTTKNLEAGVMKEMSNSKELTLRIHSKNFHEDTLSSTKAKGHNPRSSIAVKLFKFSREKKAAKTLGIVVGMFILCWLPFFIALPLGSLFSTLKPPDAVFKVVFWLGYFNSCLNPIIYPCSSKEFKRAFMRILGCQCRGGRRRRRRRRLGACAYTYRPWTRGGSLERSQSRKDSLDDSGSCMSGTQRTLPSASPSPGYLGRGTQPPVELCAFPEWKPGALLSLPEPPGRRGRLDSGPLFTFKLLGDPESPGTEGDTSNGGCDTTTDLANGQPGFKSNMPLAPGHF
T3 sequence (P23944 whole entry): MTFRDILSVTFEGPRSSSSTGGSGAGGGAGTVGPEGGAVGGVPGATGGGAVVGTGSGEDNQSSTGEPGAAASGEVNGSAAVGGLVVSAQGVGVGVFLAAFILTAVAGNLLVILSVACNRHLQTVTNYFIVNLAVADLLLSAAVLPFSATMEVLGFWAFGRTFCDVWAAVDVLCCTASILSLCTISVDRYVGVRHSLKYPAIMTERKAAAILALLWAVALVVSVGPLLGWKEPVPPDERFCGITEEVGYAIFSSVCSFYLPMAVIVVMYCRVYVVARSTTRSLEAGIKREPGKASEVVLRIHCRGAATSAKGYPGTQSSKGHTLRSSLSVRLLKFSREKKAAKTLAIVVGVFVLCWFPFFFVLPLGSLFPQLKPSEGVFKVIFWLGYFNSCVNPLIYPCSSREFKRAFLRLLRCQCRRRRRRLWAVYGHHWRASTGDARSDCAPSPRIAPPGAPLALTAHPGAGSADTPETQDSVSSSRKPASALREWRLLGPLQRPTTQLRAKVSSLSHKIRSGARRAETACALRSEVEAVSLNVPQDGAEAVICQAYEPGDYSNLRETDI
T3 sequence (P43140 whole entry): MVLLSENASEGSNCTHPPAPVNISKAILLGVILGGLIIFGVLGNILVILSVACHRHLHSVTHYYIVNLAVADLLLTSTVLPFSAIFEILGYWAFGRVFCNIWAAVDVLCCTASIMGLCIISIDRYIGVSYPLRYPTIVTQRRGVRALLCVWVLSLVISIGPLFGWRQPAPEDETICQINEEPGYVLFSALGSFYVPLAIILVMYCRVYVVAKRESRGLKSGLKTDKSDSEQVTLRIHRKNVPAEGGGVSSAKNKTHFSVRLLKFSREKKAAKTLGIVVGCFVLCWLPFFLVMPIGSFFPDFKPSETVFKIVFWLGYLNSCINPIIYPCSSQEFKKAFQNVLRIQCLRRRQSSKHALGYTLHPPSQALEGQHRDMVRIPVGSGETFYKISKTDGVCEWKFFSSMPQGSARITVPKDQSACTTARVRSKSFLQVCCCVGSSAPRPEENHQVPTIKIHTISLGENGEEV

[5] = target: T4, Adrenergic receptor alpha-2 (Rattus norvegicus) (UniProt P22086+P19328+P22909); assay: Presynaptic antagonist activity towards alpha-2 adrenergic receptor.; type: functional
Method in brief: (§2)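 Vas deferens from rat or mouse; the mouse tissue was in Mg-free Krebs at 30 °C under 0.5 g tension, stimulated at 0.1 Hz, 3 ms, 100–140 V, giving a twitch of about 100 mg. […] Standard curves were run before and after the test curve.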

[6] = target: T1, Adrenergic receptor alpha-1 (Rattus norvegicus); assay: post-synaptic antagonist activity towards alpha-1 adrenergic receptor was determined. Concentration giving a dose response to phenylephrine (idazoxan=1) was reported.; type: functional
Method in brief: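 Rat anococcygeus, postsynaptic α1 antagonism. At least five phenylephrine concentration–response curves were run alone, then at least four with the antagonist present.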

[7] = target: T4, Adrenergic receptor alpha-2 (Rattus norvegicus); assay: Alpha-2 adrenergic receptor antagonist activity compared to idazoxan; type: functional; method in brief: as §2
[8] = target: T3, Adrenergic receptor alpha-1; assay: Alpha-1 adrenergic receptor antagonist activity in a rat anococcygeus. Values ranges from 6.29-6.54; type: functional
[9] = target: T2, Adrenergic receptor alpha-2; assay: Alpha-2 adrenergic receptor antagonist activity in a rat vas deferens assay. Values ranges from 8.37-9.10; type: functional; method in brief: as §1
[10] = target: T2, Adrenergic receptor alpha-2; assay: Alpha-2 adrenergic receptor antagonist activity in a rat vas deferens assay. Values ranges from 8.74-9.17; type: functional; method in brief: as §1
[11] = target: T3, Adrenergic receptor alpha-1; assay: Alpha-1 adrenergic receptor antagonist activity in a rat anococcygeus. Values ranges from 6.35-6.88; type: functional
[12] = target: T3, Adrenergic receptor alpha-1; assay: Alpha-1 adrenergic receptor activity in a rat anococcygeus. Values ranges from 6.17-6.38
[13] = target: T2, Adrenergic receptor alpha-2; assay: Alpha-2 adrenergic receptor activity in a rat vas deferens assay. Values ranges from 8.25-9.35; type: tissue-based; method in brief: as §1
[14] = target: T3, Adrenergic receptor alpha-1; assay: Alpha-1 adrenergic receptor activity in a rat anococcygeus. Values ranges from 5.49-6.90
[15] = target: T1, Adrenergic receptor alpha-1 (Rattus norvegicus); assay: Alpha-1 adrenergic receptor antagonist activity relative to idazoxan.; type: functional
Method in brief: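 The agonist was phenylephrine, tested on isolated rat anococcygeus under 0.5 g initial tension. At least five phenylephrine dose-response curves were run alone, then at least four in the presence of the analogue.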

[16] = target: T2, Adrenergic receptor alpha-2; assay: Alpha-2 adrenergic receptor antagonist activity in a rat vas deferens assay. Values ranges from 7.77-8.21; type: functional, tissue-based
[17] = target: T2, Adrenergic receptor alpha-2; assay: Alpha-2 adrenergic receptor antagonist activity in a rat vas deferens assay. Values ranges from 8.54-8.87; type: functional, tissue-based
[18] = target: T3, Adrenergic receptor alpha-1; assay: Alpha-1 adrenergic receptor antagonist activity in a rat anococcygeus. Values ranges from 6.35-6.44; type: functional

SMILES	Relative potency [1]	Ratio [2]	pA2 [3]	pA2 [4]	potency relative to idazoxan [5]	Postsynaptic antagonist [6]	Relative potency [7]	pA2 [8]	pA2 [9]	pA2 [10]	pA2 [11]	pA2 [12]	pA2 [13]	pA2 [14]	Relative potency [15]	pA2 [16]	pA2 [17]	pA2 [18]
CCCC1(C2=NCCN2)COc2ccccc2O1 (configuration not stated)	1.7	1.5	–	–	4.8	3.2	2.6	–	–	8.92	6.56	–	–	–	–	–	–	–
C1=C(C2(C3=NCCN3)COc3ccccc3O2)CC1.Cl (configuration not stated)	–	2.3	–	–	0.3	0.13	0.3	–	–	–	–	–	–	6.9	0.3	8.21	–	–
CCC1(C2=NCCN2)COc2ccccc2O1 (configuration not stated)	1.2	1.3	–	–	3	2.25	1.6	–	–	–	–	–	–	–	–	–	8.87	6.44

More lines, main results first:

Relative potency [1]	Ratio [2]	pA2 [3]	pA2 [4]	potency relative to idazoxan [5]	Postsynaptic antagonist [6]	Relative potency [7]	pA2 [8]	pA2 [9]	pA2 [10]	pA2 [11]	pA2 [12]	pA2 [13]	SMILES	pA2 [14]	Relative potency [15]	pA2 [16]	pA2 [17]	pA2 [18]
1.7	0.3	8.81	6.55	2	6	2	–	–	–	–	–	–	C=CCOC1(C2=NCCN2)COc2ccccc2O1 (configuration not stated)	–	–	–	–	–
1.2	0.7	–	–	2	3	1.5	6.39	8.68	–	–	–	–	c1ccc(COC2(C3=NCCN3)COc3ccccc3O2)cc1 (configuration not stated)	–	–	–	–	–
0.9	1.5	–	–	1.5	1	1.4	–	–	–	–	6.26	8.64	CCCOC1(C2=NCCN2)COc2ccccc2O1 (configuration not stated)	–	–	–	–	–
